Results taken from ChEMBL document CHEMBL4251593, “Nontoxic combretafuranone analogues with high in vitro antibacterial activity” (Eur J Med Chem, 2018).
Values after ≈ are worked out from the molar mass of the structure shown.

Experiments:
TERT-RPE1 [1] = assay: Cytotoxicity against human RPE1 cells assessed as reduction in cell viability after 48 hrs by ATPlite-based luminescent assay; conditions: RPE-1, 48 h
How it was run: (§1)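 Cells were grown […] with 10% FBS, glutamax, NEAA and pen/strep at 37 °C, 5% CO2. Media were DMEM for RPE-1, HepG2 and BJ (BJ plus 10 ng/ml bFGF), F-12K for PC3, and IMDM for K562/HL-60. Cells were seeded at 500 per well and dosed from DMSO at 12 concentrations, 40 µM to 1 nM, in triplicate. After 48 h, intracellular ATP was read by luminescence. ED50 was obtained by variable-slope nonlinear regression.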

BJ = assay: Cytotoxicity against human BJ cells assessed as reduction in cell viability after 48 hrs by ATPlite-based luminescent assay; how it was run: as §1
K562 [2] = assay: Cytotoxicity against human K562 cells assessed as reduction in cell viability after 48 hrs by ATPlite-based luminescent assay; conditions: K562, 48 h; how it was run: as §1
HL-60 [3] = assay: Cytotoxicity against human HL60 cells assessed as reduction in cell viability after 48 hrs by ATPlite-based luminescent assay; conditions: HL-60, 48 h; how it was run: as §1
PC-3 [4] = assay: Cytotoxicity against human PC3 cells assessed as reduction in cell viability after 48 hrs by ATPlite-based luminescent assay; conditions: PC-3, 48 h; how it was run: as §1
MCF7 = assay: Cytotoxicity against human MCF7 cells assessed as reduction in cell viability after 48 hrs by ATPlite-based luminescent assay; conditions: MCF7, 48 h
HepG2 [5] = assay: Cytotoxicity against human HepG2 cells assessed as reduction in cell viability after 48 hrs by ATPlite-based luminescent assay; conditions: HepG2, 48 h; how it was run: as §1
TERT-RPE1 [6] = assay: Induction of apoptosis in human RPE1 cells assessed as caspase 3/7 activity after 24 hrs by caspase-glo luminescent assay; format: cell-based; conditions: RPE-1, 24 h
How it was run: (§2)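 Cells were seeded at 500 per well in their growth media and exposed to 12 concentrations from 40 µM to 1 nM, delivered from DMSO, in triplicate. After 24 h, caspase-3/7 activity was read by Caspase-Glo luminescence. Data were normalized and ED50 was fitted by variable-slope nonlinear regression.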

K562 [7] = assay: Induction of apoptosis in human K562 cells assessed as caspase 3/7 activity after 24 hrs by caspase-glo luminescent assay; format: cell-based; conditions: K562, 24 h; how it was run: as §2
HL-60 [8] = assay: Induction of apoptosis in human HL60 cells assessed as caspase 3/7 activity after 24 hrs by caspase-glo luminescent assay; format: cell-based; conditions: HL-60, 24 h; how it was run: as §2
PC-3 [9] = assay: Induction of apoptosis in human PC3 cells assessed as caspase 3/7 activity after 24 hrs by caspase-glo luminescent assay; format: cell-based; conditions: PC-3, 24 h; how it was run: as §2
HepG2 [10] = assay: Induction of apoptosis in human HepG2 cells assessed as caspase 3/7 activity after 24 hrs by caspase-glo luminescent assay; format: cell-based; conditions: HepG2, 24 h; how it was run: as §2
Staphylococcus aureus [11] = assay: Antibacterial activity against Staphylococcus aureus ATCC 6538 after 24 hrs by microdilution assay; format: functional; conditions: ATCC 6538, 24 h
Staphylococcus aureus [12] = assay: Antibacterial activity against methicillin-resistant Staphylococcus aureus HK5996/08 clinical isolate after 24 hrs by microdilution assay; format: functional; conditions: HK5996/08, 24 h
[13] = system: Staphylococcus epidermidis; assay: Antibacterial activity against Staphylococcus epidermidis HK6966/08 clinical isolate after 24 hrs by microdilution assay; format: functional; conditions: HK6966/08, 24 h
Enterococcus sp. [14] = assay: Antibacterial activity against Enterococcus sp. HK14365/08 clinical isolate after 24 hrs by microdilution assay; format: functional; conditions: HK14365/08, 24 h
Escherichia coli [15] = assay: Antibacterial activity against Escherichia coli ATCC 8739 after 24 hrs by microdilution assay; format: functional; conditions: ATCC 8739, 24 h
How it was run: (§3)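 Broth microdilution in Mueller-Hinton medium buffered to pH 7.4 (±0.2), with DMSO as diluent at no more than 2% final. Compounds were tested as 2-fold serial dilutions from 2000 to 0.488 µmol/l. The inoculum was 0.5 McFarland (1.5×10^8 cfu/ml). Plates were held at 37 °C and read visually at 24 and 48 h. MIC was taken as 95% growth inhibition versus control, determined twice in duplicate.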

Klebsiella pneumoniae [16] = assay: Antibacterial activity against Klebsiella pneumoniae HK11750/08 clinical isolate after 24 hrs by microdilution assay; format: functional; conditions: HK11750/08, 24 h
Klebsiella pneumoniae [17] = assay: Antibacterial activity against Klebsiella pneumoniae HK14368/08 clinical isolate after 24 hrs by microdilution assay; format: functional; conditions: HK14368/08, 24 h
Pseudomonas aeruginosa [18] = assay: Antibacterial activity against Pseudomonas aeruginosa ATCC 9027 after 24 hrs by microdilution assay; format: functional; conditions: ATCC 9027, 24 h; how it was run: as §3
Staphylococcus aureus [19] = assay: Antibacterial activity against Staphylococcus aureus ATCC 6538 after 48 hrs by microdilution assay; format: functional; conditions: ATCC 6538, 48 h
Staphylococcus aureus [20] = assay: Antibacterial activity against methicillin-resistant Staphylococcus aureus HK5996/08 clinical isolate after 48 hrs by microdilution assay; format: functional; conditions: HK5996/08, 48 h
[21] = system: Staphylococcus epidermidis; assay: Antibacterial activity against Staphylococcus epidermidis HK6966/08 clinical isolate after 48 hrs by microdilution assay; format: functional; conditions: HK6966/08, 48 h
Enterococcus sp. [22] = assay: Antibacterial activity against Enterococcus sp. HK14365/08 clinical isolate after 48 hrs by microdilution assay; format: functional; conditions: HK14365/08, 48 h
Escherichia coli [23] = assay: Antibacterial activity against Escherichia coli ATCC 8739 after 48 hrs by microdilution assay; format: functional; conditions: ATCC 8739, 48 h; how it was run: as §3
Klebsiella pneumoniae [24] = assay: Antibacterial activity against Klebsiella pneumoniae HK11750/08 clinical isolate after 48 hrs by microdilution assay; format: functional; conditions: HK11750/08, 48 h
Klebsiella pneumoniae [25] = assay: Antibacterial activity against Klebsiella pneumoniae HK14368/08 clinical isolate after 48 hrs by microdilution assay; format: functional; conditions: HK14368/08, 48 h
Pseudomonas aeruginosa [26] = assay: Antibacterial activity against Pseudomonas aeruginosa ATCC 9027 after 48 hrs by microdilution assay; format: functional; conditions: ATCC 9027, 48 h; how it was run: as §3

Compound | IC50 (TERT-RPE1 [1]) | IC50 (BJ) | IC50 (K562 [2]) | IC50 (HL-60 [3]) | IC50 (PC-3 [4]) | IC50 (MCF7) | IC50 (HepG2 [5]) | IC50 (TERT-RPE1 [6]) | IC50 (K562 [7]) | IC50 (HL-60 [8]) | IC50 (PC-3 [9]) | IC50 (HepG2 [10]) | MIC95 (Staphylococcus aureus [11]) | MIC95 (Staphylococcus aureus [12]) | MIC95 [13] | MIC95 (Enterococcus sp. [14]) | MIC95 (Escherichia coli [15]) | MIC95 (Klebsiella pneumoniae [16]) | MIC95 (Klebsiella pneumoniae [17]) | MIC95 (Pseudomonas aeruginosa [18]) | other results
CC(=O)OCC1(COC(C)=O)OC(=O)C(c2ccc(Br)cc2)=C1c1ccc(C)cc1 | > 40 µM | > 40 µM | > 40 µM | > 40 µM | > 40 µM | > 40 µM | > 40 µM | > 40 µM | > 40 µM | > 40 µM | > 40 µM | > 40 µM | > 125 µM | > 125 µM | > 125 µM | > 125 µM | > 125 µM | > 125 µM | > 125 µM | > 125 µM | MIC95 (Staphylococcus aureus [19]): > 125 µM; MIC95 (Staphylococcus aureus [20]): > 125 µM; MIC95 [21]: > 125 µM; MIC95 (Enterococcus sp. [22]): > 125 µM; MIC95 (Escherichia coli [23]): > 125 µM; MIC95 (Klebsiella pneumoniae [24]): > 125 µM; MIC95 (Klebsiella pneumoniae [25]): > 125 µM; MIC95 (Pseudomonas aeruginosa [26]): > 125 µM
COc1ccc(C2=C(c3ccc(Br)cc3)C(=O)OC2)cc1 | 3.35 µM | > 40 µM | 0.53 µM | 0.83 µM | > 40 µM | 14.3 µM | > 40 µM | 56.4 µM | > 40 µM | 2.18 µM | > 40 µM | > 40 µM | > 1000 µM | > 1000 µM | 1000 µM (≈ 345 µg/mL) | > 1000 µM | > 1000 µM | > 1000 µM | > 1000 µM | > 1000 µM | MIC95 (Staphylococcus aureus [19]): > 1000 µM; MIC95 (Staphylococcus aureus [20]): > 1000 µM; MIC95 [21]: > 1000 µM; MIC95 (Enterococcus sp. [22]): > 1000 µM; MIC95 (Escherichia coli [23]): > 1000 µM; MIC95 (Klebsiella pneumoniae [24]): > 1000 µM; MIC95 (Klebsiella pneumoniae [25]): > 1000 µM; MIC95 (Pseudomonas aeruginosa [26]): > 1000 µM
COc1ccc(C2=C(c3ccc(OC)c(OC)c3)COC2=O)cc1 | > 40 µM | > 40 µM | > 40 µM | > 40 µM | 15.9 µM | > 40 µM | > 40 µM | > 40 µM | > 40 µM | > 40 µM | > 40 µM | > 40 µM | > 125 µM | > 125 µM | > 125 µM | > 125 µM | > 125 µM | > 125 µM | > 125 µM | > 125 µM | MIC95 (Staphylococcus aureus [19]): > 125 µM; MIC95 (Staphylococcus aureus [20]): > 125 µM; MIC95 [21]: > 125 µM; MIC95 (Enterococcus sp. [22]): > 125 µM; MIC95 (Escherichia coli [23]): > 125 µM; MIC95 (Klebsiella pneumoniae [24]): > 125 µM; MIC95 (Klebsiella pneumoniae [25]): > 125 µM; MIC95 (Pseudomonas aeruginosa [26]): > 125 µM
O=C1OCC(c2ccc3c(c2)OCO3)=C1c1ccc2c(c1)OCO2 | 35.5 µM | > 40 µM | 16 µM | 17.4 µM | > 40 µM | > 40 µM | > 40 µM | > 40 µM | > 40 µM | > 40 µM | > 40 µM | > 40 µM | > 125 µM | > 125 µM | > 125 µM | > 125 µM | > 125 µM | > 125 µM | > 125 µM | > 125 µM | MIC95 (Staphylococcus aureus [19]): > 125 µM; MIC95 (Staphylococcus aureus [20]): > 125 µM; MIC95 [21]: > 125 µM; MIC95 (Enterococcus sp. [22]): > 125 µM; MIC95 (Escherichia coli [23]): > 125 µM; MIC95 (Klebsiella pneumoniae [24]): > 125 µM; MIC95 (Klebsiella pneumoniae [25]): > 125 µM; MIC95 (Pseudomonas aeruginosa [26]): > 125 µM
O=C1OCC(c2ccc(O)c(O)c2)=C1c1ccc(O)cc1 | > 40 µM | > 40 µM | 16.2 µM | > 40 µM | > 40 µM | > 40 µM | > 40 µM | > 40 µM | > 40 µM | > 40 µM | > 40 µM | > 40 µM | 250 µM (≈ 71.1 µg/mL) | 250 µM (≈ 71.1 µg/mL) | 250 µM (≈ 71.1 µg/mL) | 500 µM (≈ 142 µg/mL) | > 500 µM | > 500 µM | > 500 µM | > 500 µM | MIC95 (Staphylococcus aureus [19]): 500 µM (≈ 142 µg/mL); MIC95 (Staphylococcus aureus [20]): 500 µM (≈ 142 µg/mL); MIC95 [21]: 500 µM (≈ 142 µg/mL); MIC95 (Enterococcus sp. [22]): 500 µM (≈ 142 µg/mL); MIC95 (Escherichia coli [23]): > 500 µM; MIC95 (Klebsiella pneumoniae [24]): > 500 µM; MIC95 (Klebsiella pneumoniae [25]): > 500 µM; MIC95 (Pseudomonas aeruginosa [26]): > 500 µM
